Experimental data reported in ChEMBL document CHEMBL1122207, “Antitumor agents. 2. Bisguanylhydrazones of anthracene-9,10-dicarboxaldehydes” (1982).

Key:
Assay type in all cases: functional
[1] = species: Mus musculus; assay: Cures is the number of survivors of the total treated mice (10) with B-16 melanoma, at 60 days.
Procedure, shortened: (§1)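 BDF1 mice were implanted ip with a homogenate from 0.05 g of B-16 melanoma and dosed ip on days 1-9. Cures are survivors over total at 60 days.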

[2] = system: Mus musculus; assay: Percent increase in median life span of BDF1 mice with P-388 leukemia at dose 3.1 mg/kg administered intraperitoneally; conditions: BDF1, P388, ip, route intraperitoneal
[3] = species: Mus musculus; assay: Anticancer activity measured as the number of survivors of the total treated mice with P-388 leukemia at 30 days.
Procedure, shortened: (§2)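 BDF1 or CDF1 mice given 10^6 ascitic P-388 leukemia cells ip, then treated ip on days 1, 5 and 9. Cures are survivors over total treated at 30 days.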

[4] = system: Mus musculus; assay: Percent increase in median life span of BDF1 mice with B-16 melanoma at dose 3.1 mg/kg administered intraperitoneally; conditions: BDF1, B16, ip, route intraperitoneal
Procedure, shortened: (§3)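 BDF1 mice were implanted ip with a homogenate from 0.05 g of B-16 melanoma. Ip dosing ran on days 1-9, starting 24 h after implant, in dose-response studies following NCI protocols. The read-out was percent increase in life span (ILS). T/C ≥125% was taken as significant.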

[5] = system: Mus musculus; assay: Percent increase in median life span of BDF1 mice with P-388 leukemia at dose 100 mg/kg administered intraperitoneally; conditions: BDF1, P388, ip, route intraperitoneal
[6] = species: Mus musculus; assay: Number of survivors of the total treated mice with B-16 melanoma, at 60 days.; procedure, shortened: as §1
[7] = system: Mus musculus; assay: Percent increase in median life span of BDF1 mice with B-16 melanoma at dose 6.00 mg/kg administered intraperitoneally; conditions: BDF1, B16, ip, route intraperitoneal; procedure, shortened: as §3
[8] = system: Mus musculus; assay: Percent increase in median life span of BDF1 mice with P-388 leukemia at dose 25 mg/kg administered intraperitoneally; conditions: BDF1, P388, ip, route intraperitoneal
[9] = system: Mus musculus; assay: Percent increase in median life span of BDF1 mice with P-388 leukemia at dose 6.25 mg/kg administered intraperitoneally; conditions: BDF1, P388, ip, route intraperitoneal
[10] = species: Mus musculus; assay: Cures is the number of survivors of the total treated mice (6) with P-388 leukemia, at 30 days.; procedure, shortened: as §2
[11] = system: Mus musculus; assay: Percent increase in median life span of BDF1 mice with B-16 melanoma at dose 3 mg/kg administered intraperitoneally; conditions: BDF1, B16, ip, route intraperitoneal; procedure, shortened: as §3
[12] = system: Mus musculus; assay: Percent increase in median life span of BDF1 mice with B-16 melanoma at dose 6 mg/kg administered intraperitoneally; conditions: BDF1, B16, ip, route intraperitoneal; procedure, shortened: as §3
[13] = system: Mus musculus; assay: Percent increase in median life span of BDF1 mice with P-388 leukemia at dose 12.5 mg/kg administered intraperitoneally; conditions: BDF1, P388, ip, route intraperitoneal
[14] = system: Mus musculus; assay: Percent increase in median life span of BDF1 mice with B-16 melanoma at dose 1.5 mg/kg administered intraperitoneally; conditions: BDF1, B16, ip, route intraperitoneal; procedure, shortened: as §3
[15] = system: Mus musculus; assay: Percent increase in median life span of BDF1 mice with P-388 leukemia at dose 6.25 mg/kg administered intraperitoneally; 1, 5, 9 days of ip treatment relative to tumor inoculation; conditions: BDF1, P388, ip, 216 h, route intraperitoneal
Procedure, shortened: (§4)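 BDF1 or CDF1 mice given 10^6 ascitic leukemia cells ip, then dosed ip on days 1, 5 and 9. Read-out is percent increase in life span versus untreated controls. Cures were scored as survivors/total at 30 days; when cures reached 50% or more, the run was extended until a specific ILS could be calculated. T/C ≥125% counted as significant.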

[16] = system: Mus musculus; assay: Percent increase in median life span of BDF1 mice with Colon 26 at dose 3.1 mg/kg administered intraperitoneally; 1, 5, 9 days of ip treatment relative to tumor inoculation; conditions: BDF1, Colon 26, ip, 216 h, route intraperitoneal
[17] = species: Mus musculus; assay: Cures is the number of survivors of the total treated mice (8) with Colon 26, at 60 days.
[18] = species: Mus musculus; assay: Cures is the number of survivors of the total treated mice (6) with advanced L-1210 leukemia, at 30 days.
Procedure, shortened: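 Advanced L-1210 leukemia, with ip treatment on days 5, 9 and 13 relative to tumor inoculation.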

[19] = system: Mus musculus; assay: Percent increase in median life span of BDF1 mice with advanced P-388 leukemia at dose 12.5 mg/kg administered intraperitoneally; 4, 8, 12 days of ip treatment relative to tumor inoculation; conditions: P388, ip, 288 h, route intraperitoneal
[20] = system: Mus musculus; assay: Percent increase in median life span of BDF1 mice with B-16 melanoma at dose 3 mg/kg administered intraperitoneally; 1-9 days of ip treatment relative to tumor inoculation; conditions: BDF1, B16, ip, route intraperitoneal; procedure, shortened: as §3
[21] = system: Mus musculus; assay: Percent tumor inhibition at non-lethal dose was determined in BDF1 mice with madison lung 109 leukemia; 1, 5, 9 days of sc treatment relative to tumor inoculation
[22] = system: Mus musculus; assay: Percent increase in median life span of BDF1 mice with advanced L-1210 leukemia at dose 6.2 mg/kg administered intraperitoneally; treatment day +2 iv; conditions: L1210
[23] = system: Mus musculus; assay: Percent increase in median life span of BDF1 mice with madison lung 109 leukemia administered intraperitoneally
[24] = species: Mus musculus; assay: Cures is the number of survivors of the total treated mice (6) with L-1210 leukemia, at 30 days.
[25] = species: Mus musculus; assay: Cures is the number of survivors of the total treated mice (10) with advanced B-16 melanoma, at 30 days.
[26] = species: Mus musculus; assay: Cures is the number of survivors of the total treated mice (20) with B-16 melanoma, at 60 days.; procedure, shortened: as §1
[27] = species: Mus musculus; assay: Cures is the number of survivors of the total treated mice (10) with Colon 26, at 60 days.
[28] = system: Mus musculus; assay: Percent increase in median life span of BDF1 mice with B-16 melanoma at dose 3 mg/kg administered intraperitoneally; range 116-129%, 1-9 days of ip treatment relative to tumor inoculation; conditions: BDF1, B16, ip, route intraperitoneal; procedure, shortened: as §3
[29] = system: Mus musculus; assay: Percent increase in median life span of BDF1 mice with L-1210 leukemia at dose 6.2 mg/kg administered intraperitoneally; 1, 5, 9 days of ip treatment relative to tumor inoculation; conditions: BDF1, L1210, ip, 216 h, route intraperitoneal; procedure, shortened: as §4
[30] = system: Mus musculus; assay: Percent increase in median life span of BDF1 mice with advanced B-16 melanoma at dose 6.2 mg/kg administered intraperitoneally; 5, 9, 13 days of ip treatment relative to tumor inoculation; conditions: B16, ip, 312 h, route intraperitoneal
[31] = species: Mus musculus; assay: Cures is the number of survivors of the total treated mice (18) with P-388 leukemia, at 30 days.; procedure, shortened: as §2
[32] = system: Mus musculus; assay: Percent increase in median life span of BDF1 mice with Colon 26 at dose 6.2 mg/kg administered intraperitoneally; 1, 5, 9 days of ip treatment relative to tumor inoculation; conditions: BDF1, Colon 26, ip, 216 h, route intraperitoneal
[33] = species: Mus musculus; assay: Cures is the number of survivors of the total treated mice (17) with L-1210 leukemia, at 30 days.
[34] = system: Mus musculus; assay: Cures is the number of survivors of the total treated mice (6) with advanced L-1210 leukemia; treatment day +2 iv
Procedure, shortened: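 Advanced L-1210 leukemia, treated iv once on day +2 relative to tumor inoculation.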

[35] = species: Mus musculus; assay: Cures is the number of survivors of the total treated mice (42) with P-388 leukemia, at 30 days.; procedure, shortened: as §2
[36] = species: Mus musculus; assay: Cures is the number of survivors of the total treated mice (20) with Colon 26, at 60 days.
[37] = system: Mus musculus; assay: Percent increase in median life span of BDF1 mice with P-388 leukemia at dose 12.5 mg/kg administered intraperitoneally; 1, 5, 9 days of ip treatment relative to tumor inoculation; conditions: BDF1, P388, ip, 216 h, route intraperitoneal; procedure, shortened: as §4
[38] = system: Mus musculus; assay: Percent increase in median life span of BDF1 mice with L-1210 leukemia at dose 12.5 mg/kg administered intraperitoneally; 1, 5, 9 days of ip treatment relative to tumor inoculation; conditions: BDF1, L1210, ip, 216 h, route intraperitoneal; procedure, shortened: as §4
[39] = species: Mus musculus; assay: Percent increase in median life span of BDF1 mice with advanced L-1210 leukemia
[40] = system: Mus musculus; assay: Percent increase in median life span of BDF1 mice with advanced B-16 melanoma at dose 12.5 mg/kg administered intraperitoneally; 5, 9, 13 days of ip treatment relative to tumor inoculation; conditions: BDF1, B16, ip, 312 h, route intraperitoneal
[41] = species: Mus musculus; assay: Cures is the number of survivors of the total treated mice (10) with P-388 leukemia, at 30 days.; procedure, shortened: as §2
[42] = system: Mus musculus; assay: Percent increase in median life span of BDF1 mice with B-16 melanoma at dose 6 mg/kg administered intraperitoneally; range 98-122%; 1-9 days of ip treatment relative to tumor inoculation; conditions: BDF1, B16, ip, route intraperitoneal; procedure, shortened: as §3
[43] = system: Mus musculus; assay: Percent increase in median life span of BDF1 mice with Colon 26 at dose 6.2 mg/kg administered intraperitoneally; Range is 114-150%; 1, 5, 9 days of ip treatment relative to tumor inoculation; conditions: BDF1, Colon 26, ip, 216 h, route intraperitoneal

SMILES: Cl.Cl.Fc1cccc2c(/C=N/NC3=NCCN3)c3ccccc3c(/C=N/NC3=NCCN3)c12
- Cures [1]: 1
- ILS at 3.1 mg/kg [2]: 115%
- Cures [3]: 0
- ILS at 3.1 mg/kg [4]: 100%

SMILES: CC(C)N(CC/N=C(\S)N/N=C/c1c2ccccc2c(/C=N/N/C(S)=N/CCN(C(C)C)C(C)C)c2ccccc12)C(C)C.Cl.Cl
- ILS at 100 mg/kg [5]: 53%
- Cures [3]: 0

SMILES: CN(C)CCCCC/N=C(\S)N/N=C/c1c2ccccc2c(/C=N/N/C(S)=N/CCCCCN(C)C)c2ccccc12.Cl.Cl
- Cures [6]: 0
- ILS at 6 mg/kg [7]: 97%
- Cures [3]: 0
- ILS at 25 mg/kg [8]: 48%

SMILES: CN(/N=C/c1c2ccccc2c(/C=N/N(C)C2=NCCN2)c2ccccc12)C1=NCCN1
- Cures [6]: 0
- ILS at 6.25 mg/kg [9]: 124%
- Cures [10]: 1
- ILS at 3 mg/kg [11]: 95%

SMILES: C/N=C(\NC)N/N=C/c1c2ccccc2c(/C=N/N/C(=N/C)NC)c2ccccc12
- Cures [6]: 0
- ILS at 6.25 mg/kg [9]: 118%
- Cures [10]: 1
- ILS at 3 mg/kg [11]: 111%

SMILES: CN(C)C(=N)N/N=C/c1c2ccccc2c(/C=N/N=C(\N)N(C)C)c2cc(Cl)ccc12.Cl.Cl
- Cures [6]: 0
- ILS at 6 mg/kg [12]: 39%
- Cures [3]: 0
- ILS at 12.5 mg/kg [13]: 82%

SMILES: Cl.Cl.Clc1cccc2c(/C=N/NC3=NCCN3)c3ccccc3c(/C=N/NC3=NCCN3)c12
- ILS at 6.25 mg/kg [9]: 186%
- ILS at 1.5 mg/kg [14]: 153%
- Cures [1]: 3
- Cures [10]: 3

SMILES: Cl.Cl.Clc1ccc2c(/C=N/NC3=NCCCN3)c3ccccc3c(/C=N/NC3=NCCCN3)c2c1
- ILS at 6.25 mg/kg [15]: 127%
- Cures [1]: 6
- ILS at 3.1 mg/kg [16]: 175%
- Cures [17]: 1
- Cures [18]: 0
- ILS at 12.5 mg/kg [19]: 80%
- ILS at 3 mg/kg [20]: 194%
- Inhibition [21]: 16%
- ILS at 6.2 mg/kg [22]: 28%
- ILS [23]: <25%

SMILES: CN(C)C(=N)N/N=C/c1c2ccccc2c(/C=N/N=C(\N)N(C)C)c2ccccc12
- ILS at 6.25 mg/kg [15]: 103%
- Cures [24]: 0
- Cures [25]: 2
- Cures [26]: 2
- Cures [27]: 1
- ILS at 3 mg/kg [28]: 125%
- ILS at 6.2 mg/kg [29]: 100%
- ILS at 6.2 mg/kg [30]: 41%
- Cures [31]: 3
- ILS at 6.2 mg/kg [32]: 167%

SMILES: C(=N\NC1=NCCN1)/c1c2ccccc2c(/C=N/NC2=NCCN2)c2ccccc12 [BISANTRENE]
- Cures [33]: 0
- Cures [34]: 0
- Cures [35]: 17
- Cures [10]: 0
- Cures [36]: 6
- ILS at 12.5 mg/kg [37]: 137%
- ILS at 12.5 mg/kg [38]: 62%
- Cures [25]: 2
- Cures [26]: 2
- ILS [39]: 48%
- ILS at 12.5 mg/kg [40]: 54%
- Cures [41]: 2
- ILS at 12.5 mg/kg [19]: 76%
- Inhibition [21]: 20%
- ILS at 6 mg/kg [42]: 122%
- ILS [23]: <25%
- ILS at 6.2 mg/kg [43]: 114%
